According to ChEMBL document CHEMBL1121610, “Plant antitumor agents. 18. Synthesis and biological activity of camptothecin analogues” (J Med Chem, 1980):
≈ marks a conversion by molar mass, not a printed value. Calls of active or inactive are those of the source. The calls are words filed in the database; no cut-off is given here.

Assays:
Mus musculus [1] = experiment: Optimal activity expressed as percentage treated to that of control was measured in vivo against P-388 leukemia cells; type: functional
Method in brief: (§1)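 In vivo P-388 lymphocytic leukemia (PS) assay run by National Cancer Institute contractors under standard protocols. Compounds were dosed over a range in mg/kg, and activity is reported as % T/C (treated vs control). The optimal dose and the lowest toxic dose were taken from the dose series, and a therapeutic index was tabulated from them.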

P388 [2] = experiment: This is the dose at which optimal activity was observed against P-388 leukemia cells; type: functional, Mus musculus; method in brief: as §1
[3] = In vitro cytotoxicity of compound was tested against 9KB cells.; type: functional; conditions: Homo sapiens, read-out: ED50 (the source's name)
Method in brief: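 Cytotoxicity against KB (9KB) cells was run in vitro at Research Triangle Institute under standard protocols. Potency is expressed as ED50 in μg/mL.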

P388 [4] = experiment: Antileukemic activity against P-388 leukemia cells was measured at given dose range; type: functional, Mus musculus; method in brief: as §1
[5] = Therapeutic index was measured on P-388 leukemia cells against P-388 leukemia cells; type: organism-based; conditions: mouse, read-out: Therapeutic index; method in brief: as §1
[6] = Therapeutic index was measured on P-388 leukemia cells.; conditions: mouse, read-out: Therapeutic index; method in brief: as §1
P388 [7] = experiment: Lowest toxicity was observed at this dose against P-388 leukemia cells; type: functional, Mus musculus; method in brief: as §1
[8] = Therapeutic index was measured on P-388 leukemia cells; conditions: mouse, read-out: Therapeutic index; method in brief: as §1
Mus musculus [9] = experiment: Optimal activity expressed as percentage treated to that of control was measured in vivo against P-388 leukemia cells; NA means inactive; type: functional, organism-based; method in brief: as §1

Compound | T/C (Mus musculus [1]) [%] | Dose (P388 [2]) [mg/kg] | EC50 [3] [µg/mL] | Dose range (P388 [4]) [mg/kg] | selectivity ratio [5] | selectivity ratio [6] | Dose (P388 [7]) [mg/kg] | selectivity ratio [8] | T/C (Mus musculus [9])
CCC1(O)C(=O)OCc2c1cc1n(c2=O)Cc2cc3cc4ccccc4cc3nc2-1 (stereo unspecified) | 198 | 16 | 0.2 (≈ 0.502 µM) | 32 | 4 | – | – | – | –
CC[C@@]1(O)C(=O)OCc2c1cc1n(c2=O)Cc2cc3cc(O)ccc3nc2-1 [HYDROXYCAMPTOTHECIN] | 314 | 4 | 0.02 (≈ 0.0549 µM) | 8 | – | 8 | 8 | – | –
CC[C@@]1(O)C(=O)OCc2c1cc1n(c2=O)Cc2cc3cc(OC)ccc3nc2-1 | 145 | 0.5 | 0.02 (≈ 0.0529 µM) | 4 | – | 1 | 1 | – | –
COCCC1(O)C(=O)OCc2c1cc1n(c2=O)Cc2cc3ccccc3nc2-1 (stereo unspecified) | 160 | 4 | 0.2 (≈ 0.529 µM) | 8 | – | 2 | 8 | – | –
CC[C@@](O)(C(=O)[O-])c1cc2n(c(=O)c1CO)Cc1cc3ccccc3nc1-2.[Na+] | 212 | 40 | – | 8 | – | 4 | 80 | – | –
CCN(CC)CCOc1ccc2nc3c(cc2c1)Cn1c-3cc2c(c1=O)COC(=O)[C@]2(O)CC.Cl | 234 | 32 | > 1 | 32 | 16 | – | – | – | –
CC[C@@]1(O)C(=O)OCc2c1cc1n(c2=O)Cc2cc3ccccc3nc2-1 [CAMPTOTHECIN] | 197 | 4 | – | 8 | – | – | 8 | 8 | –
CCCC1(O)C(=O)OCc2c1cc1n(c2=O)Cc2cc3cccnc3nc2-1 (stereo unspecified) | 175 | 32 | – | 32 | 2 | – | – | – | –
CC[C@@]1(O)C(=O)OCc2c1cc1n(c2=O)Cc2cc3cc(OCC(=O)[O-])ccc3nc2-1.[Na+] | – | – | > 1 | 32 | – | – | – | – | inactive
CCC1(O)C(=O)OCc2c1cc1n(c2=O)Cc2cc3ccccc3nc2-1 (stereo unspecified) | 222 | 8 | 0.1 (≈ 0.287 µM) | 16 | – | 8 | 16 | – | –
